Experimental data taken from ChEMBL document CHEMBL1142454, “Synthesis and evaluation of novel 4-amino-4,6-androstadiene-3,17-dione: an analog of formestane” (2008).

system: IGROV-1; assay: Antitumor activity against human IGROV1 cells assessed as reduction of cell growth at 10 uM after 48 hrs by SRB assay; format: functional; parameters: scale not given: the % may be the effect or the level left
Method in brief: (§1)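 NCI 60-cell-line primary screen, single dose 10^-5 M (final). Cells grown in RPMI 1640 with 5% FBS and 2 mM L-glutamine, seeded at 5000–40,000 cells/well and preincubated 24 h at 37 °C, 5% CO2. Compound is dissolved in DMSO, diluted in medium with gentamicin, and exposed 48 h. Cells are fixed with 10% TCA (final) and stained with 0.4% SRB; absorbance is read at 515 nm. Readout is growth percentage.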

Compound	Activity [%]
C[C@]12CC[C@H]3[C@@H](CCC4=CC(=O)CC[C@@]43CF)[C@@H]1CCC2=O	62.42

system: T47D; assay: Antitumor activity against human T47D cells assessed as reduction of cell growth at 10 uM after 48 hrs by SRB assay; format: functional; parameters: scale not given: the % may be the effect or the level left
Method in brief: (§2)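 NCI-60 one-dose primary screen at 10^-5 M final. Cells grown in RPMI 1640 with 5% FBS and 2 mM L-glutamine, plated at 5000–40,000 cells/well and preincubated 24 h at 37 °C, 5% CO2. Drug stocks in DMSO, diluted in medium with gentamicin. Exposure 48 h, then fixed in situ with TCA (10% final) for 60 min at 4 °C. Stained with 0.4% SRB in 1% acetic acid, bound dye solubilized in 10 mM trizma base, absorbance read at 515 nm. Reported as mean growth percent; negative values indicate cell kill.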

Compound	Activity [%]
C[C@]12CC[C@H]3[C@@H](CCC4=CC(=O)CC[C@@]43CF)[C@@H]1CCC2=O	39.44

system: MCF7; assay: Antitumor activity against human MCF7 cells assessed as reduction of cell growth at 10 uM after 48 hrs by SRB assay; format: functional; parameters: scale not given: the % may be the effect or the level left; method in brief: as §1

Compound	Activity [%]
C[C@]12CC[C@H]3[C@@H](CCC4=CC(=O)CC[C@@]43CF)[C@@H]1CCC2=O	130.43

system: not listed separately; assay: Antitumor activity against human Hs 578T cells assessed as reduction of cell growth at 10 uM after 48 hrs by SRB assay; format: functional; parameters: scale not given: the % may be the effect or the level left; method in brief: as §1

Compound	Activity [%]
C[C@]12CC[C@H]3[C@@H](CCC4=CC(=O)CC[C@@]43CF)[C@@H]1CCC2=O	127.96

system: BT-549; assay: Antitumor activity against human BT-549 cells assessed as reduction of cell growth at 10 uM after 48 hrs by SRB assay; format: functional; parameters: scale not given: the % may be the effect or the level left; method in brief: as §1

Compound	Activity [%]
C[C@]12CC[C@H]3[C@@H](CCC4=CC(=O)CC[C@@]43CF)[C@@H]1CCC2=O	97.23

system: SW-620; assay: Antitumor activity against human SW620 cells assessed as reduction of cell growth at 10 uM after 48 hrs by SRB assay; format: functional; parameters: scale not given: the % may be the effect or the level left; method in brief: as §2

Compound	Activity [%]
C[C@]12CC[C@H]3[C@@H](CCC4=CC(=O)CC[C@@]43CF)[C@@H]1CCC2=O	125.89

system: KM12; assay: Antitumor activity against human KM12 cells assessed as reduction of cell growth at 10 uM after 48 hrs by SRB assay; format: functional; parameters: scale not given: the % may be the effect or the level left; method in brief: as §1

Compound	Activity [%]
C[C@]12CC[C@H]3[C@@H](CCC4=CC(=O)CC[C@@]43CF)[C@@H]1CCC2=O	117.01

system: HCT-15; assay: Antitumor activity against human HCT-15 cells assessed as reduction of cell growth at 10 uM after 48 hrs by SRB assay; format: functional; parameters: scale not given: the % may be the effect or the level left; method in brief: as §1

Compound	Activity [%]
C[C@]12CC[C@H]3[C@@H](CCC4=CC(=O)CC[C@@]43CF)[C@@H]1CCC2=O	106.17

system: COLO 205; assay: Antitumor activity against human COLO205 cells assessed as reduction of cell growth at 10 uM after 48 hrs by SRB assay; format: functional; parameters: scale not given: the % may be the effect or the level left; method in brief: as §1

Compound	Activity [%]
C[C@]12CC[C@H]3[C@@H](CCC4=CC(=O)CC[C@@]43CF)[C@@H]1CCC2=O	134.97

system: NCI-H522; assay: Antitumor activity against human NCI-H522 cells assessed as reduction of cell growth at 10 uM after 48 hrs by SRB assay; format: functional; parameters: scale not given: the % may be the effect or the level left; method in brief: as §1

Compound	Activity [%]
C[C@]12CC[C@H]3[C@@H](CCC4=CC(=O)CC[C@@]43CF)[C@@H]1CCC2=O	87.35

system: NCI-H460; assay: Antitumor activity against human NCI-H460 cells assessed as reduction of cell growth at 10 uM after 48 hrs by SRB assay; format: functional; parameters: scale not given: the % may be the effect or the level left; method in brief: as §1

Compound	Activity [%]
C[C@]12CC[C@H]3[C@@H](CCC4=CC(=O)CC[C@@]43CF)[C@@H]1CCC2=O	108.88

system: NCI-H322M; assay: Antitumor activity against human NCI-H322M cells assessed as reduction of cell growth at 10 uM after 48 hrs by SRB assay; format: functional; parameters: scale not given: the % may be the effect or the level left; method in brief: as §1

Compound	Activity [%]
C[C@]12CC[C@H]3[C@@H](CCC4=CC(=O)CC[C@@]43CF)[C@@H]1CCC2=O	101.55

system: NCI-H226; assay: Antitumor activity against human NCI-H226 cells assessed as reduction of cell growth at 10 uM after 48 hrs by SRB assay; format: functional; parameters: scale not given: the % may be the effect or the level left; method in brief: as §1

Compound	Activity [%]
C[C@]12CC[C@H]3[C@@H](CCC4=CC(=O)CC[C@@]43CF)[C@@H]1CCC2=O	111.29

system: HOP-92; assay: Antitumor activity against human HOP-92 cells assessed as reduction of cell growth at 10 uM after 48 hrs by SRB assay; format: functional; parameters: scale not given: the % may be the effect or the level left; method in brief: as §1

Compound	Activity [%]
C[C@]12CC[C@H]3[C@@H](CCC4=CC(=O)CC[C@@]43CF)[C@@H]1CCC2=O	113.59

system: EKVX; assay: Antitumor activity against human EKVX cells assessed as reduction of cell growth at 10 uM after 48 hrs by SRB assay; format: functional; parameters: scale not given: the % may be the effect or the level left; method in brief: as §1

Compound	Activity [%]
C[C@]12CC[C@H]3[C@@H](CCC4=CC(=O)CC[C@@]43CF)[C@@H]1CCC2=O	94.85

system: A549; assay: Antitumor activity against human A549/ATCC cells assessed as reduction of cell growth at 10 uM after 48 hrs by SRB assay; format: functional; parameters: scale not given: the % may be the effect or the level left; method in brief: as §1

Compound	Activity [%]
C[C@]12CC[C@H]3[C@@H](CCC4=CC(=O)CC[C@@]43CF)[C@@H]1CCC2=O	99.26

system: SF-539; assay: Antitumor activity against human SF-539 cells assessed as reduction of cell growth at 10 uM after 48 hrs by SRB assay; format: functional; parameters: scale not given: the % may be the effect or the level left; method in brief: as §1

Compound	Activity [%]
C[C@]12CC[C@H]3[C@@H](CCC4=CC(=O)CC[C@@]43CF)[C@@H]1CCC2=O	105.8

system: SNB-75; assay: Antitumor activity against human SNB75 cells assessed as reduction of cell growth at 10 uM after 48 hrs by SRB assay; format: functional; parameters: scale not given: the % may be the effect or the level left; method in brief: as §1

Compound	Activity [%]
C[C@]12CC[C@H]3[C@@H](CCC4=CC(=O)CC[C@@]43CF)[C@@H]1CCC2=O	90.07

system: U-251; assay: Antitumor activity against human U251 cells assessed as reduction of cell growth at 10 uM after 48 hrs by SRB assay; format: functional; parameters: scale not given: the % may be the effect or the level left; method in brief: as §2

Compound	Activity [%]
C[C@]12CC[C@H]3[C@@H](CCC4=CC(=O)CC[C@@]43CF)[C@@H]1CCC2=O	111.4
